Experimental data from different studies.
Lines come from different studies, so protocols differ.
gyrA: DNA gyrase subunit A (gyrA, Escherichia coli K-12, UniProt P0AES4)
gag-pol reverse transcriptase: Gag-Pol polyprotein, reverse transcriptase (gag-pol, Human immunodeficiency virus 1, UniProt P03366)
OPRD1: Delta-type opioid receptor (OPRD1, Homo sapiens, UniProt P41143)

The IC50 of `CC(C)Oc1c(NC(=O)c2ccc(NC(=O)[C@H](CC(N)=O)NC(=O)c3ccc(NC(=O)c4ccc(C5(C(F)(F)F)N=N5)cc4)cc3)cc2)ccc(C(=O)Nc2ccc(C(=O)O)cc2)c1O` is reported as 16000 nM (gyrA; enzyme activity; inhibitor).
`Cc1cc(C)cc(S(=O)(=O)c2c(C(=O)NCCCNS(=O)(=O)c3cccnc3)[nH]c3ccc(Cl)cc23)c1` gave an IC50 of 41 nM (gag-pol reverse transcriptase; enzyme activity; inhibitor; ELISA).
With `CC(C)Oc1c(NC(=O)c2ccc(NC(=O)[C@H](CC(N)=O)NC(=O)c3ccc(-c4nn[nH]c4-c4ccc(C#N)cc4)cc3)cc2)ccc(C(=O)Nc2ccc(C(=O)O)cc2)c1O` the IC50 was > 50000 nM (gyrA; enzyme activity; inhibitor).
`Cc1cnc(-c2ccc(-c3ccc(NC(=O)Nc4c(F)cc(F)cc4F)cc3F)c3c2C(=O)NC3)[nH]1` gave a Kd of 0.3 nM (STE20-like serine/threonine-protein kinase (SLK, Homo sapiens, UniProt Q9H2G2); binding; competition with immobilised ligand).
`CC(C)Oc1c(NC(=O)c2ccc(NC(=O)[C@H](CC(N)=O)NC(=O)c3ccc(NC(=O)c4ccccc4)cc3)cc2)ccc(C(=O)Nc2ccc(C(=O)O)cc2)c1O` has an IC50 of 4000 nM (gyrA; enzyme activity; inhibitor).
With `Cc1cc(C)cc(S(=O)(=O)c2c(C(=O)NCCCCCNS(=O)(=O)c3cccnc3)[nH]c3ccc(Cl)cc23)c1` the IC50 was 95 nM (gag-pol reverse transcriptase; enzyme activity; inhibitor; ELISA).
With `CC1=C(/C=C/C2=CCC[C@@]3(C)[C@H]2CC[C@@H]3[C@@](C)(O)CCCC(C)C)C[C@@H](O)CC1` the EC50 was 10 to 100 nM (Oxysterols receptor LXR-alpha (NR1H3, Homo sapiens, UniProt Q13133); coactivator recruitment; agonist; TR-FRET).
`O[C@@H]1[C@H](O)[C@@H]2C[C@@H]2[C@H]1n1cnc2c(NCCc3ccccc3)nc(C#Cc3ccccc3)nc21` has a Ki of > 10000 nM (OPRD1; ligand displacement; radioligand).
With `N#Cc1ccc(Nc2nc(N)cc(Oc3ccc(-c4ccc(C#N)cc4)cc3Cl)n2)cc1` the IC50 was 30 nM (gag-pol reverse transcriptase; enzyme activity; inhibitor).
With `CNc1nc(C#Cc2ccc(Cl)s2)nc2c1ncn2[C@H]1[C@H](O)[C@H](O)[C@]2(C(=O)NCCN)C[C@H]12` the Ki was > 10000 nM (OPRD1; ligand displacement; radioligand).
With `CCn1c(-c2nc3cc(C(=O)N4CCC[C@@H](N)C4)cc(OC)c3n2C)cc2cccnc21` the EC50 was > 50100 nM (5-hydroxytryptamine receptor 3A (HTR3A, Homo sapiens, UniProt P46098); calcium signal; agonist).
`Cc1ccc(S(=O)(=O)NCCCCCNC(=O)c2[nH]c3ccc(Cl)cc3c2S(=O)(=O)c2cc(C)cc(C)c2)cc1` gave an IC50 of 130 nM (gag-pol reverse transcriptase; enzyme activity; inhibitor; ELISA).
`CNc1nc(C#Cc2ccc(Cl)s2)nc2c1ncn2[C@H]1[C@H](O)[C@H](O)[C@]2(C(=O)OCCC(C)C)C[C@H]12` gave a Ki of > 10000 nM (OPRD1; ligand displacement; radioligand).
With `Cc1cc(C)cc(S(=O)(=O)c2c(C(=O)NCCCCNS(=O)(=O)c3ccc(Br)cc3)[nH]c3ccc(Cl)cc23)c1` the IC50 was 150 nM (gag-pol reverse transcriptase; enzyme activity; inhibitor; ELISA).
The Ki of `CNC(=O)[C@@]12C[C@@H]1[C@@H](n1cnc3c(NC)nc(C#Cc4ccc(Br)s4)nc31)[C@H](O)[C@@H]2O` is reported as > 10000 nM (OPRD1; ligand displacement; radioligand).
For `Cc1cc(C)cc(S(=O)(=O)c2c(C(=O)NCCNS(=O)(=O)c3ccccc3F)[nH]c3ccc(Cl)cc23)c1`, the IC50 was 83 nM (gag-pol reverse transcriptase; enzyme activity; inhibitor; ELISA).
With `CNc1nc(C#Cc2ccc(Cl)s2)nc2c1ncn2[C@H]1[C@H](O)[C@H](O)[C@]2(C(=O)OC(C)C)C[C@H]12` the Ki was > 10000 nM (OPRD1; ligand displacement; radioligand).
